Source: ChEMBL document CHEMBL1799960, “Diadenosine 5',5''-(boranated)polyphosphonate analogues as selective nucleotide pyrophosphatase/phosphodiesterase inhibitors” (J Med Chem, 2010)
Calls of active or inactive are those of the source. No cut-off for these calls is given here.

Columns and labels:
Autotaxin (Homo sapiens) = Autotaxin (Homo sapiens) (UniProt Q13822); assay: Inhibition of human NPP2 expressed in COS7 cells assessed as production of p-nitrophenol using pnp-TMP as the substrate at 100 uM after 15 mins […]; format: cell-based; conditions: COS-7
How it was run: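 Human NPP1, NPP2 (membrane lysate or conditioned medium for the secreted form) or NPP3 from transfected COS-7 cells, preincubated 3 min at 37 °C in 50 mM Tris pH 8.5 buffer with CaCl2, NaCl and KCl. Substrate and inhibitor both at 100 μM final. pnp-TMP: p-nitrophenol read at 405 nm at 15 min. ATP or Ap5A: stopped at 30 min with perchloric acid, then HPLC. Results as % residual activity versus control; three to six experiments in triplicate.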

[1] = target: T1, Ectonucleotide pyrophosphatase/phosphodiesterase family member 1 (Homo sapiens, UniProt P22413); assay: Inhibition of human NPP1 expressed in COS7 cells assessed as production of p-nitrophenol using pnp-TMP as the substrate after 15 mins […]; format: cell-based, COS-7
T1 sequence (P22413 whole entry): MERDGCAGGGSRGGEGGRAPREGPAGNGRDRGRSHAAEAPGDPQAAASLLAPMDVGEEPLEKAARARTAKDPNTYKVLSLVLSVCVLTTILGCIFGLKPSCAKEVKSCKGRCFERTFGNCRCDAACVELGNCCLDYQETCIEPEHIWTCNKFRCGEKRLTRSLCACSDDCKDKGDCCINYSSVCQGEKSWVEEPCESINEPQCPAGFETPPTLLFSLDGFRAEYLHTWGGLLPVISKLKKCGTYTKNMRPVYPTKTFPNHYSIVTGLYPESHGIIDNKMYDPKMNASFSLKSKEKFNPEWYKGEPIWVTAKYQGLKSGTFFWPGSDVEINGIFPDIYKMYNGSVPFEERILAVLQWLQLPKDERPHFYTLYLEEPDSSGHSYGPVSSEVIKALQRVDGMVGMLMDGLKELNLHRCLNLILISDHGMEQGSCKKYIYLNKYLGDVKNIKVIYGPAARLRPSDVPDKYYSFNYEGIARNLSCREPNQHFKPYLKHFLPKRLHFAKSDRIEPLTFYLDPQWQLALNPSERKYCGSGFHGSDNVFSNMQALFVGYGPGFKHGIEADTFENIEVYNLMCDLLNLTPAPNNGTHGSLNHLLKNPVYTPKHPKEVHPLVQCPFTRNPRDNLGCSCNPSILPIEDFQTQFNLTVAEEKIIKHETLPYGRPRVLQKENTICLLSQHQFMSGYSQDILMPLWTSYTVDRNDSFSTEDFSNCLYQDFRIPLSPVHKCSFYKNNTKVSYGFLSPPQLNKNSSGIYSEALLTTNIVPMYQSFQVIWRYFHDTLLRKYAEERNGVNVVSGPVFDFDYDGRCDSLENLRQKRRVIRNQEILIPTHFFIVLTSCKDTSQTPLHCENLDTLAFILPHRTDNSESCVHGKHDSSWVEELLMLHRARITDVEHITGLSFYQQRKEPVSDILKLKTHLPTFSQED
How it was run: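 Human NPP1 COS-7 extract in Tris pH 8.5 buffer at 37 °C with pnp-TMP; p-nitrophenol read at 405 nm after 15 min. […] Values from Dixon and Cornish-Bowden plots of three independent experiments in triplicate.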

[2] = target: 5'-nucleotidase (Homo sapiens) (UniProt P21589); assay: Inhibition of human Ecto-5'-nucleotidase expressed in COS7 cells assessed as amount of inorganic phosphate released using AMP as the substrate at 100 uM after 15 mins by malachite green reagent method; conditions: COS-7
[3] = target: T2, Ectonucleotide pyrophosphatase/phosphodiesterase family member 1 (Homo sapiens) (UniProt P22413); assay: Activity of human NPP1 expressed in COS7 cells assessed as production of p-nitrophenol using Ap5A as the substrate at 100 uM after 30 mins by malachite green reagent method; format: cell-based; conditions: COS-7
T2 sequence (whole entry): T1 sequence (P22413 whole entry)

[4] = target: T3, Ectonucleoside triphosphate diphosphohydrolase 1 (Homo sapiens) (UniProt P49961); assay: Activity of human NTPDase1 expressed in COS7 cells assessed as amount of inorganic phosphate released using ATP as the substrate at 100 uM after 15 mins by malachite green reagent method; format: cell-based; conditions: COS-7
T3 sequence (whole entry): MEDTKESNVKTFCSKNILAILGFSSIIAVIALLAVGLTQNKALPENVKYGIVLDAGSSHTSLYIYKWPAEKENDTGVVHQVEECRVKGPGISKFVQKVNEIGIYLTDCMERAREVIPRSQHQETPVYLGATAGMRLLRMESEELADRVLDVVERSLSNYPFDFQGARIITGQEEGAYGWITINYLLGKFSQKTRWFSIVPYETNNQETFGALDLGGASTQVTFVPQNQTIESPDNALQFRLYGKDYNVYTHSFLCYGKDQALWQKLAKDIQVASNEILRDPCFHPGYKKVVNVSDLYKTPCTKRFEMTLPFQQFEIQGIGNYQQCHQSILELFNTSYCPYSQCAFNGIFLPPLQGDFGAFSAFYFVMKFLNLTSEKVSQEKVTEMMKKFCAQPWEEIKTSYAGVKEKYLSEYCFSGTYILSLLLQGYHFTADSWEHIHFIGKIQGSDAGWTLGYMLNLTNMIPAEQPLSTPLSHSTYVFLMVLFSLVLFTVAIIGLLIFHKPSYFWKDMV
How it was run: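 Crude membrane-enriched protein extract of transiently transfected COS-7 cells, preincubated 3 min at 37 °C in Tris-Ringer buffer pH 7.3. Reaction started with 100 μM ATP, or with the analogue alone at 100 μM to test it as substrate. Stopped after 15 min with malachite green reagent; released Pi read at 630 nm. Mean ± SD, n = 3.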

5'-nucleotidase (Homo sapiens), sequence (P21589 whole entry): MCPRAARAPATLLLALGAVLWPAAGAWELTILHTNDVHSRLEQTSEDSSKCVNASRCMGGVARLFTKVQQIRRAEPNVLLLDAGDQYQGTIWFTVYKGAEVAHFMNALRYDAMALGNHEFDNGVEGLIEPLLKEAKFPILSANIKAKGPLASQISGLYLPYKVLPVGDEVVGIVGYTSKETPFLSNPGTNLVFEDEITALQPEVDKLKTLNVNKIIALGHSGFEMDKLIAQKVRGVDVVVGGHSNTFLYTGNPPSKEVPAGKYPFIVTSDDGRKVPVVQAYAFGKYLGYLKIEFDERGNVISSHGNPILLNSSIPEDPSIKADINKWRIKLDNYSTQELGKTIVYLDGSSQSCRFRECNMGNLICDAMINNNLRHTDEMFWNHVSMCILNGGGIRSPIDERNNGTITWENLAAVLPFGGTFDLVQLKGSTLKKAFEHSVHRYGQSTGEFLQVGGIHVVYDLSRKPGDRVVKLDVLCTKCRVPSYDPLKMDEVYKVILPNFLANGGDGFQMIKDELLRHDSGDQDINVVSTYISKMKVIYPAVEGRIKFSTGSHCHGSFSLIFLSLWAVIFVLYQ

BP(=O)(OP(=O)(O)CP(=O)(O)OC[C@H]1O[C@@H](n2cnc3c(N)ncnc32)C[C@@H]1O)OP(=O)(O)CP(=O)(O)OC[C@H]1O[C@@H](n2cnc3c(N)ncnc32)C[C@@H]1O
inhibition (Autotaxin (Homo sapiens)): 95%
IC50 [1]: 13 µM
Ki [1]: 9 µM
inhibition [2]: inactive

Nc1ncnc2c1ncn2[C@@H]1O[C@H](COP(=O)(O)CP(=O)(O)OP(=O)(O)CP(=O)(O)OC[C@H]2O[C@@H](n3cnc4c(N)ncnc43)[C@H](O)[C@@H]2O)[C@@H](O)[C@H]1O
Activity [3]: 13%
inhibition (Autotaxin (Homo sapiens)): 95%
IC50 [1]: 33 µM
Ki [1]: 13 µM
Activity [4]: 1.5%
inhibition [2]: 90%

Nc1ncnc2c1ncn2[C@H]1C[C@H](O)[C@@H](COP(=O)(O)CP(=O)(O)OP(=O)(O)CP(=O)(O)OC[C@H]2O[C@@H](n3cnc4c(N)ncnc43)C[C@@H]2O)O1
Activity [3]: 2.3%
inhibition (Autotaxin (Homo sapiens)): 95%
IC50 [1]: 50 µM
Ki [1]: 51 µM
Activity [4]: 1.1%
inhibition [2]: 80%

BP(=O)(OP(=O)(O)CP(=O)(O)OC[C@H]1O[C@@H](n2cnc3c(N)ncnc32)[C@H](O)[C@@H]1O)OP(=O)(O)CP(=O)(O)OC[C@H]1O[C@@H](n2cnc3c(N)ncnc32)[C@H](O)[C@@H]1O
Activity [3]: 7.5%
inhibition (Autotaxin (Homo sapiens)): 95%
IC50 [1]: 63 µM
Ki [1]: 20 µM
Activity [4]: 0.5%
inhibition [2]: inactive
